As usually defined, the inhibition is how much of the control response was suppressed. A word on the Ki: it is a measure of affinity in units of concentration, obtained from inhibition or displacement. Broadly, the MIC is the least concentration at which growth counts as inhibited. A low value points to greater potency.

Assay [1] addresses T1, Serine protease SplB (Staphylococcus aureus) (UniProt Q53781).
T1 sequence (whole entry): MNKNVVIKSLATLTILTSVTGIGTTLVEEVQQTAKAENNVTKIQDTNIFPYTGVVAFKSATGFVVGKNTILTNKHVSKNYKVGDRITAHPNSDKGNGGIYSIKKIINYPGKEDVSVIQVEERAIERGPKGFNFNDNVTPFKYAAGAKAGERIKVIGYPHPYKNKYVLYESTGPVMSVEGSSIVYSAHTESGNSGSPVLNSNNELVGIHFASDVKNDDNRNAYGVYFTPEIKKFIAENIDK
Description: Inhibition of Staphylococcus aureus SplB protease using Ac-Trp-Glu-Leu-Gln-ACC as substrate at 200 uM after 30 mins. The procedure, abridged: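 SplB protease (100 nM, recombinant, expressed and purified in-house) in 0.1 M Tris–HCl, 0.01% Triton X-100, pH 7.6, 37 °C. Fluorogenic substrate Ac-Trp-Glu-Leu-Gln-ACC (Ex 355/Em 460 nm). Enzyme added last to substrate plus inhibitor. Percentage inhibition read after 30 min of kinetic measurement with inhibitor at 200 µM.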

A further assay deals with Glutamyl endopeptidase (Staphylococcus aureus, UniProt P0C1U8). Description: Inhibition of Staphylococcus aureus endoproteinase GluC using Ac-Phe-Leu-Glu-ACC as substrate after 30 mins. The procedure, abridged: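 V8 protease (75 nM, commercial) in 0.1 M Tris–HCl, 0.05% Tween 20, pH 7.8, 37 °C. Fluorogenic substrate Ac-Phe-Leu-Glu-ACC (Ex 355/Em 460 nm). Enzyme added to substrate plus inhibitor, with [E]0 below [I]0. Observed inhibition rate constants taken from progress curves, giving k2/Ki and Ki.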

A further assay concerns Staphylococcus aureus. The assay is described as follows: Antibacterial activity against Staphylococcus aureus ATCC […] after 4 to 24 hrs. In kind it is functional, organism-based.
In assay [2] the target is Glutamyl endopeptidase (Staphylococcus aureus) (UniProt P0C1U8). Description: Inhibition of Staphylococcus aureus endoproteinase GluC-mediated human IgG degradation at 100 uM preincubated 1 hr prior to human IgG degradation addition measured after 24 hrs. The procedure, abridged: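 V8 protease (final 1 µM) pre-incubated 1 h at 37 °C with inhibitor (final 100 µM). Human IgG (final 160 µg/ml) then added and incubated 24 h at 37 °C. DMSO-only control. Fragments separated by gel and visualised by silver staining.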

Assay [3] shares this target. The assay is described as follows: Inhibition of Staphylococcus aureus endoproteinase GluC using Ac-Phe-Leu-Glu-ACC as substrate at 200 uM after 30 mins. The procedure, abridged:
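V8 protease (75 nM) in 0.1 M Tris–HCl, 0.05% Tween 20, pH 7.8, 37 °C, with fluorogenic Ac-Phe-Leu-Glu-ACC (Ex 355/Em 460 nm). Enzyme added last to substrate plus inhibitor. Percentage inhibition recorded after 30 min of kinetic measurement at 200 µM inhibitor.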

The source made the active and inactive calls. The rule behind the calls is not given here.

Sequence of Glutamyl endopeptidase (P0C1U8 whole entry): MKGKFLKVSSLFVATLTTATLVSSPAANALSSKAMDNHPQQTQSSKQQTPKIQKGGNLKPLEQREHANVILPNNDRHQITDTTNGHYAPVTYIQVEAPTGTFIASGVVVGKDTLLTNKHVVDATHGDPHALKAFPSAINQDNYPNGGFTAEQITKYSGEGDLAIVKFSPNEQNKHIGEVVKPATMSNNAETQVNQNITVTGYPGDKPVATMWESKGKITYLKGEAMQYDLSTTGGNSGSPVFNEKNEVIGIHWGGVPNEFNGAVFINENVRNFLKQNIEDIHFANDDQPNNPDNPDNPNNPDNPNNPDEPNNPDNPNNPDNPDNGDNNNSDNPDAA
Sequence of Glutamyl endopeptidase (Staphylococcus aureus) (P0C1U8 whole entry, the tested form may be a part): as the sequence (P0C1U8 whole entry) above

`CC(C)C[C@H](NC(=O)OC(C)(C)C)C(=O)NC(CCC(=O)O)P(=O)(Oc1ccccc1)Oc1ccccc1` (mixture of isomers): the inhibition in assay [1] worked out at 0%. This compound showed a Ki on Glutamyl endopeptidase of 7.8 µM.

As for `CC(C)[C@H](NC(=O)OC(C)(C)C)C(=O)NC(CCC(=O)O)P(=O)(Oc1ccccc1)Oc1ccccc1` (mixture of isomers), in assay [1], the inhibition was found to be 0%. At Glutamyl endopeptidase, this compound displayed a Ki of 23.3 µM.

Regarding `CC(C)C[C@H](NC(=O)[C@H](Cc1ccccc1)NC(=O)OC(C)(C)C)C(=O)NC(CCC(=O)O)P(=O)(Oc1ccccc1)Oc1ccccc1` (mixture of isomers), the inhibition entry in the assay with Staphylococcus aureus is “inactive”. In addition, in assay [2], the inhibition result is “Active”. Further, the inhibition in assay [1] was 0%. Moreover, the affinity at Glutamyl endopeptidase, expressed as Ki, was 6.2 µM.

As for `CC(C)C[C@H](NC(=O)[C@H](CCC(=O)O)NC(=O)OC(C)(C)C)C(=O)NC(CCC(=O)O)P(=O)(Oc1ccccc1)Oc1ccccc1` (mixture of isomers), in assay [1], the inhibition is 0%. The compound further displayed an inhibition constant (Ki) at Glutamyl endopeptidase of 9.5 µM.

Take `C[C@H](NC(=O)[C@H](Cc1ccccc1)NC(=O)OC(C)(C)C)C(=O)NC(CCC(=O)O)P(=O)(Oc1ccccc1)Oc1ccccc1` (mixture of isomers): in assay [1], the inhibition worked out at 0%. This compound also yielded a Ki at Glutamyl endopeptidase of 9.4 µM.

`C[C@H](NC(=O)[C@H](CCC(=O)O)NC(=O)OC(C)(C)C)C(=O)NC(CCC(=O)O)P(=O)(Oc1ccccc1)Oc1ccccc1` (mixture of isomers) came in with an inhibition in assay [1] of 0%. Also, the affinity on Glutamyl endopeptidase, expressed as Ki, was 12.9 µM.

In assay [1], `CC(C)[C@H](NC(=O)[C@H](Cc1ccccc1)NC(=O)OC(C)(C)C)C(=O)NC(CCC(=O)O)P(=O)(Oc1ccccc1)Oc1ccccc1` (mixture of isomers) showed an inhibition of 0%. In addition, the affinity at Glutamyl endopeptidase corresponds to a Ki of 8.15 µM.

The compound `CC(C)[C@H](NC(=O)[C@H](CCC(=O)O)NC(=O)OC(C)(C)C)C(=O)NC(CCC(=O)O)P(=O)(Oc1ccccc1)Oc1ccccc1` (mixture of isomers) showed an inhibition in assay [1] of 0%. Also, on Glutamyl endopeptidase, the affinity corresponds to a Ki of 9.95 µM.

Take `CC(C)C[C@H](NC(=O)[C@H](CC(=O)O)NC(=O)OC(C)(C)C)C(=O)NC(CCC(=O)O)P(=O)(Oc1ccccc1)Oc1ccccc1` (mixture of isomers): the inhibition in assay [1] was 0%; in assay [3], 41%.

The compound `CC(C)C[C@H](NC(=O)[C@H](CCC(=O)O)NC(=O)OC(C)(C)C)C(=O)NC(CCC(N)=O)P(=O)(Oc1ccccc1)Oc1ccccc1` (mixture of isomers) showed an inhibition in assay [3] of 0%.

With `CC(C)[C@H](NC(=O)[C@H](CC(=O)O)NC(=O)OC(C)(C)C)C(=O)NC(CCC(=O)O)P(=O)(Oc1ccccc1)Oc1ccccc1` (mixture of isomers), the inhibition in assay [1] is 0%; in assay [3], 50%.

As for `C[C@H](NC(=O)OC(C)(C)C)C(=O)NC(CCC(=O)O)P(=O)(Oc1ccccc1)Oc1ccccc1` (mixture of isomers), the inhibition was 0% in assay [1] and 39% in assay [3].

On to `C[C@H](NC(=O)[C@H](CC(=O)O)NC(=O)OC(C)(C)C)C(=O)NC(CCC(=O)O)P(=O)(Oc1ccccc1)Oc1ccccc1` (mixture of isomers), for which the inhibition in assay [1] was determined as 0%; in assay [3] it was 26%.

For the compound `O=C(O)CCC(NC(=O)OCc1ccccc1)P(=O)(Oc1ccccc1)Oc1ccccc1` (racemic), the inhibition in assay [1] came to 0%. Further, at Glutamyl endopeptidase, the inhibition constant (Ki) came out at 8.1 µM.

Regarding `CC(=O)NC(CCC(=O)O)P(=O)(Oc1ccccc1)Oc1ccccc1` (racemic), the inhibition in assay [1] is 0%. This compound came in with a Ki on Glutamyl endopeptidase of 11.1 µM.

GENTAMICIN displayed an MIC in the assay with Staphylococcus aureus of 2 µg/mL.

The record behind these values is ChEMBL document CHEMBL2390936, “Phosphonic analogues of glutamic acid as irreversible inhibitors of Staphylococcus aureus endoproteinase GluC: an efficient synthesis and inhibition of the human IgG degradation” (Bioorg Med Chem Lett, 2013).
